# In ChEMBL document CHEMBL1139534, “Inhibition of herpes simplex virus thymidine kinases by 2-phenylamino-6-oxopurines and related compounds: structure-activity relationships and antiherpetic activity in vivo” (J Med Chem, 2005):
# Key:
# Thymidine kinase [1] = molecular target: T1, Thymidine kinase (Human herpesvirus 2, UniProt Q6L709); assay: Inhibitory concentration against herpes simplex virus type 2 thymidine kinase; set-up: species or system Human alphaherpesvirus 2
# T1 sequence (Q6L709 whole entry): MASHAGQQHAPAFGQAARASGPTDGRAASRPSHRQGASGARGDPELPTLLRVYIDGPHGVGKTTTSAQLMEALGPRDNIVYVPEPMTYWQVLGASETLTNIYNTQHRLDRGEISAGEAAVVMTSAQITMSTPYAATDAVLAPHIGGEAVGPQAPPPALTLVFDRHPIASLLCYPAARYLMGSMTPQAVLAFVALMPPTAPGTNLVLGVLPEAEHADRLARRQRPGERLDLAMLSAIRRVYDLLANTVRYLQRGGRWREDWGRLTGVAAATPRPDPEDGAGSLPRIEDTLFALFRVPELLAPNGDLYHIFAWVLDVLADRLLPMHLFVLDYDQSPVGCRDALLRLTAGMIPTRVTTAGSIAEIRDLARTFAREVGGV
# Outline: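 Recombinant His-tagged HSV-2 TK expressed in E. coli, Ni-NTA purified. Products captured on DEAE paper and counted by scintillation. Inhibitor diluted from DMSO stocks, at least five concentrations in duplicate; IC50 is the concentration halving activity.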
# Thymidine kinase [2] = molecular target: T2, Thymidine kinase (Human herpesvirus 1 (strain SC16) (HHV-1) (Human herpes simplex virus1), UniProt P06479); assay: Inhibitory concentration against herpes simplex virus type 1 thymidine kinase
# T2 sequence (P06479 whole entry): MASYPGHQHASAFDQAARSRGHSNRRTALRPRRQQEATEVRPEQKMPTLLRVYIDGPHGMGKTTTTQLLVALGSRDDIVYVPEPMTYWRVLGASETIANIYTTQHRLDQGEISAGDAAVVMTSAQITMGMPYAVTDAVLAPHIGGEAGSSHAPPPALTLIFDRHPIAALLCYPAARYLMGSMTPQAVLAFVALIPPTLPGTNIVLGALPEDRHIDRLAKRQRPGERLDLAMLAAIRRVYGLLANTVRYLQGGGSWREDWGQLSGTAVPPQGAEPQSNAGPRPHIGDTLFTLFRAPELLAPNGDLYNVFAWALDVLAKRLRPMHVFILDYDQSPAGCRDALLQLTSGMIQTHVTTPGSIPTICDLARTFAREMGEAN
# Mus musculus [3] = assay: Effect on ocular HSV-2 reactivation in mice following intraperitoneal dosage at 200 mg/kg; expressed as HSV-2 positive cultures/15 mice; format: functional, Eye
# Outline: (§1)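 Female BALB/c mice, 6 weeks old, ocularly infected with HSV-2 strain G (Vero-grown) to establish trigeminal latency. Groups of 15 received a single ip dose as a corn oil suspension, with a corn oil-only group. Thirty minutes later they were immersed in 43 °C water for 10 min as hyperthermic stress. Eyes were swabbed after 24 h for infectious virus, and virus-positive cultures were counted per group.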
# Mus musculus [4] = assay: Effect on HSV-1 encephalitis in mice following intraperitoneal dosage at 100 mg/kg; expressed as mean day of death; format: functional
# Outline: (§2)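 Female BALB/c mice, 6 weeks old, groups of 10, anesthetized with ketamine/xylazine. Corneas lightly scratched, then 10⁶ PFU per eye applied in culture medium (HSV-1 McKrae or HSV-2 G, Vero-grown). Compound given ip as corn-oil suspension, 0.1 mL, twice daily for 5 days; vehicle controls. Mice alive at 30 days counted survivors; day of death recorded for the rest.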
# Mus musculus [5] = assay: Effect on HSV-2 encephalitis in mice following intraperitoneal dosage at 100 mg/kg; expressed as mean day of death; format: functional; outline: as §2
# Mus musculus [6] = assay: Effect on HSV-1 encephalitis in mice following intraperitoneal dosage at 100 mg/kg; expressed as number of survivors/10; format: functional; outline: as §2
# Mus musculus [7] = assay: Effect on HSV-2 encephalitis in mice following intraperitoneal dosage at 100 mg/kg; expressed as number of survivors/10; format: functional; outline: as §2
# Mus musculus [8] = assay: Effect ocular HSV-2 reactivation in mice following intraperitoneal dosage at 200 mg/kg; expressed as HSV-2 positive cultures/15 mice; format: functional, Eye; outline: as §1
# Mus musculus [9] = assay: Effect on HSV-2 encephalitis in mice following intraperitoneal dosage at 400 mg/kg; expressed as mean day of death; format: functional; outline: as §2
# Mus musculus [10] = assay: Effect on HSV-1 encephalitis in mice following intraperitoneal dosage at 400 mg/kg; expressed as number of survivors/10; format: functional; outline: as §2
# Mus musculus [11] = assay: Effect on HSV-2 encephalitis in mice following intraperitoneal dosage at 400 mg/kg; expressed as number of survivors/10; format: functional; outline: as §2
# Mus musculus [12] = assay: Effect on HSV-2 encephalitis in mice following intraperitoneal dosage at 200 mg/kg; expressed as mean day of death; format: functional; outline: as §2
# Mus musculus [13] = assay: Effect on HSV-2 encephalitis in mice following intraperitoneal dosage at 200 mg/kg; expressed as number of survivors/10; format: functional; outline: as §2
# Mus musculus [14] = assay: Effect on HSV-1 encephalitis in mice following intraperitoneal dosage at 200 mg/kg; expressed as number of survivors/10; format: functional; outline: as §2
# Mus musculus [15] = assay: Effect on HSV-1 encephalitis in mice following intraperitoneal dosage at 400 mg/kg; expressed as mean day of death; format: functional; outline: as §2
# Mus musculus [16] = assay: Effect on HSV-1 encephalitis in mice following intraperitoneal dosage at 200 mg/kg; expressed as mean day of death; format: functional; outline: as §2
# Thymidine kinase [17] = molecular target: T2, Thymidine kinase; assay: Binding affinity for herpes simplex virus type 1 thymidine kinase
# Thymidine kinase [18] = molecular target: T1, Thymidine kinase; assay: Binding affinity for herpes simplex virus type 2 thymidine kinase; set-up: species or system Human alphaherpesvirus 2
# Outline: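 His-tagged recombinant HSV-2 TK, expressed in E. coli DH5α and purified on Ni-NTA. Incubated 15 min at 37 °C in 30 mM HEPES-K+ pH 7.5, 6 mM MgCl2, 6 mM ATP, 0.5 mM DTT, with several [3H-methyl]TdR concentrations and inhibitor diluted from DMSO stocks. Phosphorylated product retained on DEAE paper disks and counted by scintillation. Ki taken from double-reciprocal (Lineweaver-Burk) plots.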
SMILES,IC50 (Thymidine kinase [1]) [nM],IC50 (Thymidine kinase [2]) [nM],also measured
Oc1nc(Nc2ccccc2)nc2c1ncn2CCCCN1CCC(N2CCCCC2)CC1,1000,16500,–
Oc1nc(Nc2ccccc2)nc2c1ncn2CCCCN1CCCC1CN1CCCCC1 (stereo not given),130,1000,–
CCN(CC)CCCCn1cnc2c(O)nc(Nc3ccccc3)nc21,230,4500,–
OCCCCCn1cnc2c(O)nc(Nc3ccccc3)nc21,54000,15000,Activity (Mus musculus [3]): 8; Activity (Mus musculus [4]): 10.7; Activity (Mus musculus [5]): 11.2; Activity (Mus musculus [6]): 0; Activity (Mus musculus [7]): 1
Oc1nc(Nc2ccccc2)nc2c1ncn2CCCCN1CCC(O)CC1,710,8200,–
O=c1[nH]c(Nc2ccccc2)nc2c1ncn2CCO,–,4400,–
Oc1nc(Nc2ccccc2)nc2c1ncn2CCCCN1CCCC(O)C1 (stereo not given),310,5700,–
OCCN(CCO)CCCCn1cnc2c(O)nc(Nc3ccccc3)nc21,340,5200,–
Oc1nc(Nc2ccccc2)nc2c1ncn2CCCCN1CCC(O)(c2ccc(Cl)c(C(F)(F)F)c2)CC1,200,2000,–
COC1CCN(CCCCn2cnc3c(O)nc(Nc4ccccc4)nc32)CC1,140,2300,–
Oc1nc(Nc2ccccc2)nc2c1ncn2CCCCN1CCCCC1c1ccccc1 (stereo not given),90,550,–
COCCCCn1cnc2c(=O)[nH]c(Nc3ccccc3)nc21,14000,12000,–
Nc1nc2c(ncn2COCCO)c(=O)[nH]1 [ACYCLOVIR],–,–,Activity (Mus musculus [3]): 10; Activity (Mus musculus [4]): 13; Activity (Mus musculus [5]): 17.2; Activity (Mus musculus [6]): 7; Activity (Mus musculus [7]): 6
O=c1[nH]c(Oc2ccccc2)nc2c1ncn2CCCCO,9000,750,–
Cl.Cl.Oc1nc(Nc2ccccc2)nc2c1ncn2CCCCN1CCCCC1,220,1600,Activity (Mus musculus [3]): 11; Activity (Mus musculus [5]): 15.2; Activity (Mus musculus [7]): 0
CN(c1ccccc1)c1nc2c(ncn2CCCCO)c(=O)[nH]1,37000,16000,–

SMILES,IC50 (Thymidine kinase [1]) [nM],IC50 (Thymidine kinase [2]) [nM],also measured
CCN(C)CCCCn1cnc2c(O)nc(Nc3ccccc3)nc21,380,4700,–
OCCCn1cnc2c(O)nc(Nc3ccccc3)nc21,1500,2000,Activity (Mus musculus [3]): 9; Activity (Mus musculus [4]): 9.7; Activity (Mus musculus [5]): 10.7; Activity (Mus musculus [6]): 1; Activity (Mus musculus [7]): 0
OCCCCn1cnc2c(O)nc(Sc3ccccc3)nc21,2000,500,Activity (Mus musculus [8]): 10
COC1CCCN(CCCCn2cnc3c(O)nc(Nc4ccccc4)nc32)C1 (stereo not given),150,2500,–
CC1CN(CCCCn2cnc3c(O)nc(Nc4ccccc4)nc32)CC(C)N1 (stereo not given),800,7100,–
OCCC1CCCCN1CCCCn1cnc2c(O)nc(Nc3ccccc3)nc21 (stereo not given),65,770,–
CN(C)CCCCn1cnc2c(O)nc(Nc3ccccc3)nc21,620,3600,–
O=C(O)P(=O)(O)O [FOSCARNET],–,–,Activity (Mus musculus [9]): 18.5; Activity (Mus musculus [10]): 7; Activity (Mus musculus [11]): 6; Activity (Mus musculus [3]): 7; Activity (Mus musculus [12]): 17.8; Activity (Mus musculus [4]): 9.2; Activity (Mus musculus [5]): 15.2; Activity (Mus musculus [13]): 4; Activity (Mus musculus [6]): 1; Activity (Mus musculus [7]): 0; Activity (Mus musculus [14]): 5; Activity (Mus musculus [15]): 12.3; Activity (Mus musculus [16]): 10.4
Oc1nc(Nc2ccccc2)nc2c1ncn2CCCCN1CCCc2ccccc21,47,350,–
N#CC1(c2ccccc2)CCN(CCCCn2cnc3c(O)nc(Nc4ccccc4)nc32)CC1,220,410,–
O=C(O)CCCn1cnc2c(O)nc(Nc3ccccc3)nc21,700,1000,Activity (Mus musculus [3]): 11
Nc1nc2c(ncn2CCCCO)c(=O)[nH]1,160000,60000,–
O=c1[nH]c(Nc2ccccc2)nc2c1ncn2CCCCO,–,–,Activity (Mus musculus [10]): 9; Activity (Mus musculus [11]): 10; Activity (Mus musculus [3]): 4; Activity (Mus musculus [12]): 18; Activity (Mus musculus [4]): 9.5; Activity (Mus musculus [5]): 15.7; Activity (Mus musculus [13]): 9; Activity (Mus musculus [6]): 3; Activity (Mus musculus [7]): 4; Activity (Mus musculus [14]): 6; Activity (Mus musculus [15]): 11; Activity (Mus musculus [16]): 11.8
Cl.Cl.Oc1nc(Nc2ccccc2)nc2c1ncn2CCCCN1CCCC2CCCCC21 (stereo not given),13,150,Activity (Mus musculus [3]): 10; Activity (Mus musculus [12]): 15.4; Activity (Mus musculus [13]): 0; Ki (Thymidine kinase [17]): 30 nM; Ki (Thymidine kinase [18]): 5 nM
C=CCN(CC=C)CCCCn1cnc2c(O)nc(Nc3ccccc3)nc21,420,2100,–
